In ChEMBL document CHEMBL4152196, “Design, synthesis and biological evaluation of novel trimethylangelicin analogues targeting nuclear factor kB (NF-kB)” (Eur J Med Chem, 2018):
Calls of active or inactive are those of the source. No cut-off for these calls is given here.

Key:
Salmonella typhimurium [1] = assay: Genotoxicity in Salmonella typhimurium TA1535 assessed as revertant colonies at 50 uL/plate in absence of Sprague-Dawley rat S9 metabolic activation after 72 hrs by Ames test (reference value: 1); format: toxicity, organism-based; details: salmonella enterica subsp. enterica serovar typhimurium
Salmonella typhimurium [2] = assay: Genotoxicity in Salmonella typhimurium TA98 assessed as revertant colonies at 10 uL/plate in presence of Sprague-Dawley rat S9 metabolic activation after 72 hrs by Ames test (reference value: 1); format: toxicity, organism-based; details: salmonella enterica subsp. enterica serovar typhimurium
Salmonella typhimurium [3] = assay: Genotoxicity in Salmonella typhimurium TA98 assessed as revertant colonies at 50 uL/plate in absence of Sprague-Dawley rat S9 metabolic activation after 72 hrs by Ames test (reference value: 1); format: toxicity, organism-based; details: salmonella enterica subsp. enterica serovar typhimurium
Homo sapiens [4] = organism: Homo sapiens; assay: Inhibition of NF-kappaB (unknown origin) assessed as decrease in NF-kappaB/DNA interaction at 12.5 to 100 uM using 32P-labeled target NF-kappaB double-stranded oligonucleotide after 30 mins by EMSA
How it was run: (§1)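 Purified NF-κB p50 (0.1 µl/20 µl, 50 gsu) was combined with 0.25 ng of ³²P-labeled double-stranded NF-κB consensus oligonucleotide. Bound 30 min at room temperature, then run on 6% polyacrylamide in 0.25× TBE at 200 V. IC₅₀ is 50% inhibition of the complex.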

K562 = assay: Cytotoxicity against human K562 cells after 2 days by cell counting analysis; format: cell-based; details: k562, 48 h
Homo sapiens [5] = organism: Homo sapiens; assay: Inhibition of NF-kappaB (unknown origin) assessed as decrease in NF-kappaB/DNA interaction at 12.5 uM using 32P-labeled target NF-kappaB double-stranded oligonucleotide after 30 mins by EMSA
Salmonella typhimurium [6] = assay: Genotoxicity in Salmonella typhimurium TA98 assessed as revertant colonies at 5 uL/plate in absence of Sprague-Dawley rat S9 metabolic activation after 72 hrs by Ames test (reference value: 1); format: toxicity, organism-based; details: salmonella enterica subsp. enterica serovar typhimurium
Salmonella typhimurium [7] = assay: Genotoxicity in Salmonella typhimurium TA97A assessed as revertant colonies at 50 uL/plate in presence of Sprague-Dawley rat S9 metabolic activation after 72 hrs by Ames test (reference value: 1); format: toxicity, organism-based; details: salmonella enterica subsp. enterica serovar typhimurium
Salmon testes DNA = assay: Induction of damage in salmon testes DNA at 100 uM in absence of 2.5 to 7.5 J/cm2 UVA irradiation by ethidium bromide dye-based agarose gel electrophoresis analysis; format: nucleic-acid assay; details: salmonidae
Salmonella typhimurium [8] = assay: Genotoxicity in Salmonella typhimurium TA100 assessed as revertant colonies at 1 uL/plate in absence of Sprague-Dawley rat S9 metabolic activation after 72 hrs by Ames test (reference value: 1); format: toxicity, organism-based; details: salmonella enterica subsp. enterica serovar typhimurium
Salmonella typhimurium [9] = assay: Genotoxicity in Salmonella typhimurium TA97A assessed as revertant colonies at 1 uL/plate in presence of Sprague-Dawley rat S9 metabolic activation after 72 hrs by Ames test (reference value: 1); format: toxicity, organism-based; details: salmonella enterica subsp. enterica serovar typhimurium
[10] = Inhibition of NF-kappaB (unknown origin) assessed as decrease in NF-kappaB/DNA interaction using 32P-labeled target NF-kappaB double-stranded oligonucleotide after 30 mins by EMSA; set-up: species or system Homo sapiens; how it was run: as §1
Salmonella typhimurium [11] = assay: Genotoxicity in Salmonella typhimurium TA97A assessed as revertant colonies at 50 uL/plate in absence of Sprague-Dawley rat S9 metabolic activation after 72 hrs by Ames test (reference value: 1); format: toxicity, organism-based; details: salmonella enterica subsp. enterica serovar typhimurium
IB3-1 [12] = assay: Antiproliferative activity against human IB3-1 cells after 2 days by cell counting analysis; format: cell-based; details: IB3-1, 48 h
How it was run: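 IB3-1 cells from a CF patient (ΔF508/W1282X), immortalized with adeno12/SV40, grown in LHC-8 with 5% FBS and no gentamycin at 37°C/5% CO₂. Treated at 12.5, 25, 50, 100, 200 and 800 µM. Cells counted by Coulter counter after 2 days, with untreated cells in log phase. IC₅₀ is the concentration giving 50% inhibition of cell growth.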

Salmonella typhimurium [13] = assay: Genotoxicity in Salmonella typhimurium TA1535 assessed as revertant colonies at 1 uL/plate in presence of Sprague-Dawley rat S9 metabolic activation after 72 hrs by Ames test (reference value: 1); format: toxicity, organism-based; details: salmonella enterica subsp. enterica serovar typhimurium
Salmonella typhimurium [14] = assay: Genotoxicity in Salmonella typhimurium TA1535 assessed as revertant colonies at 5 uL/plate in absence of Sprague-Dawley rat S9 metabolic activation after 72 hrs by Ames test (reference value: 1); format: toxicity, organism-based; details: salmonella enterica subsp. enterica serovar typhimurium
Salmonella typhimurium [15] = assay: Genotoxicity in Salmonella typhimurium TA100 assessed as revertant colonies at 50 uL/plate in presence of Sprague-Dawley rat S9 metabolic activation after 72 hrs by Ames test (reference value: 1); format: toxicity, organism-based; details: salmonella enterica subsp. enterica serovar typhimurium
IB3-1 [16] = assay: Inhibition of TNF-alpha induced IFN-gamma production in human IB3-1 cells at 1 uM preincubated for 5 hrs followed by TNF-alpha stimulation and measured after 24 hrs relative to control; format: functional
How it was run: (§2)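 IB3-1 cells (CF patient, ΔF508/W1282X, adeno12/SV40-immortalized) grown in LHC-8 with 5% FBS, no gentamycin, 37°C/5% CO₂; 60% confluent monolayers seeded, compound added after 24 h, 5 h before 80 ng/ml TNF-α, then 24 h further incubation. Cytokines in supernatants measured by Bioplex 27-plex Luminex bead assay: beads, detection antibody, streptavidin–phycoerythrin, 30/30/10 min at room temperature.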

Salmonella typhimurium [17] = assay: Genotoxicity in Salmonella typhimurium TA1535 assessed as revertant colonies at 5 uL/plate in presence of Sprague-Dawley rat S9 metabolic activation after 72 hrs by Ames test (reference value: 1); format: toxicity, organism-based; details: salmonella enterica subsp. enterica serovar typhimurium
Salmonella typhimurium [18] = assay: Genotoxicity in Salmonella typhimurium TA1535 assessed as revertant colonies at 10 uL/plate in presence of Sprague-Dawley rat S9 metabolic activation after 72 hrs by Ames test (reference value: 1); format: toxicity, organism-based; details: salmonella enterica subsp. enterica serovar typhimurium
Salmonella typhimurium [19] = assay: Genotoxicity in Salmonella typhimurium TA100 assessed as revertant colonies at 10 uL/plate in presence of Sprague-Dawley rat S9 metabolic activation after 72 hrs by Ames test (reference value: 1); format: toxicity, organism-based; details: salmonella enterica subsp. enterica serovar typhimurium
Salmonella typhimurium [20] = assay: Genotoxicity in Salmonella typhimurium TA100 assessed as revertant colonies at 100 uL/plate in absence of Sprague-Dawley rat S9 metabolic activation after 72 hrs by Ames test (reference value: 1); format: toxicity, organism-based; details: salmonella enterica subsp. enterica serovar typhimurium
Salmonella typhimurium [21] = assay: Genotoxicity in Salmonella typhimurium TA97A assessed as revertant colonies at 10 uL/plate in absence of Sprague-Dawley rat S9 metabolic activation after 72 hrs by Ames test (reference value: 1); format: toxicity, organism-based; details: salmonella enterica subsp. enterica serovar typhimurium
Salmonella typhimurium [22] = assay: Genotoxicity in Salmonella typhimurium TA97A assessed as revertant colonies at 5 uL/plate in absence of Sprague-Dawley rat S9 metabolic activation after 72 hrs by Ames test (reference value: 1); format: toxicity, organism-based; details: salmonella enterica subsp. enterica serovar typhimurium
Salmonella typhimurium [23] = assay: Genotoxicity in Salmonella typhimurium TA1535 assessed as revertant colonies at 10 uL/plate in absence of Sprague-Dawley rat S9 metabolic activation after 72 hrs by Ames test (reference value: 1); format: toxicity, organism-based; details: salmonella enterica subsp. enterica serovar typhimurium
Salmonella typhimurium [24] = assay: Genotoxicity in Salmonella typhimurium TA98 assessed as revertant colonies at 10 uL/plate in absence of Sprague-Dawley rat S9 metabolic activation after 72 hrs by Ames test (reference value: 1); format: toxicity, organism-based; details: salmonella enterica subsp. enterica serovar typhimurium
IB3-1 [25] = assay: Inhibition of TNF-alpha induced IL-10 production in human IB3-1 cells at 1 uM preincubated for 5 hrs followed by TNF-alpha stimulation and measured after 24 hrs relative to control; format: functional; how it was run: as §2
IB3-1 [26] = assay: Inhibition of TNF-alpha induced PDGF-B chain production in human IB3-1 cells at 1 uM preincubated for 5 hrs followed by TNF-alpha stimulation and measured after 24 hrs relative to control; format: functional; how it was run: as §2
IB3-1 [27] = assay: Inhibition of TNF-alpha induced IL-15 production in human IB3-1 cells at 1 uM preincubated for 5 hrs followed by TNF-alpha stimulation and measured after 24 hrs relative to control; format: functional; how it was run: as §2

Compound: CCc1cc2c(C(C)C)cc(=O)oc2c2c(C)coc12
- T/C (Salmonella typhimurium [1]): 1
- T/C (Salmonella typhimurium [2]): 0.7
- T/C (Salmonella typhimurium [3]): 1.2
- inhibition (Homo sapiens [4]): Active
- Activity (K562): Non-Toxic
- inhibition (Homo sapiens [5]): Active
- T/C (Salmonella typhimurium [6]): 1.2
- T/C (Salmonella typhimurium [7]): 1.2
- Activity (Salmon testes DNA): Not Active
- T/C (Salmonella typhimurium [8]): 0.8
- T/C (Salmonella typhimurium [9]): 1
- IC50 [10]: 7.4 µM
- T/C (Salmonella typhimurium [11]): 1.1
- IC50 (IB3-1 [12]): > 200 µM
- T/C (Salmonella typhimurium [13]): 1.1
- T/C (Salmonella typhimurium [14]): 1.1
- T/C (Salmonella typhimurium [15]): 1.2
- inhibition at 1 µM (IB3-1 [16]): > 20%
- T/C (Salmonella typhimurium [17]): 0.9
- T/C (Salmonella typhimurium [18]): 1.2
- T/C (Salmonella typhimurium [19]): 1
- T/C (Salmonella typhimurium [20]): 0.9
- T/C (Salmonella typhimurium [21]): 1.2
- T/C (Salmonella typhimurium [22]): 0.9
- T/C (Salmonella typhimurium [23]): 0.9
- T/C (Salmonella typhimurium [24]): 1.3
- inhibition at 1 µM (IB3-1 [25]): > 20%
- inhibition at 1 µM (IB3-1 [26]): > 20%
- inhibition at 1 µM (IB3-1 [27]): > 20%
